Assay results as given in ChEMBL document CHEMBL1156597, “Structure-activity relationship of kahalalide F synthetic analogues” (J Med Chem, 2008).

Columns and labels:
DU-145 = assay: Cytotoxicity against human DU145 cells after 48 hrs by SRB assay; assay type: functional, cell-based; conditions: Homo sapiens, DU-145, 48 h; for CC50: read-out: LC50 (the source's name)
How it was run: (§1)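 Cells grown in RPMI 1640 with 10% FBS and penicillin/streptomycin at 37 °C and 5% CO₂, trypsinized, then seeded at 5 × 10³/well. After 18 h drug-free attachment, samples in DMSO/EtOH/PBS (0.5:0.5:99) were added for 48 h continuous exposure. Cells were fixed with cold TCA (1 h, 4 °C) and stained with SRB (10 min). Tris-solubilized stain read at 490 nm. Triplicate wells, mean ± SD; GI₅₀ derived.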

LNCaP = assay: Cytotoxicity against human LNcaP cells after 48 hrs by SRB assay; assay type: functional; conditions: for CC50: read-out: LC50 (the source's name); how it was run: as §1
[1] = Cytotoxicity against human IGROV cells after 48 hrs by SRB assay; assay type: functional; conditions: for CC50: read-out: LC50 (the source's name); how it was run: as §1
[2] = Cytotoxicity against human IGROV-ET cells after 48 hrs by SRB assay; assay type: functional; conditions: for CC50: read-out: LC50 (the source's name); how it was run: as §1
SK-BR-3 = assay: Cytotoxicity against human SKBR3 cells after 48 hrs by SRB assay; assay type: functional; conditions: SK-BR-3, 48 h; for GI50: read-out: GI50; for CC50: read-out: LC50 (the source's name); how it was run: as §1
SK-MEL-28 = assay: Cytotoxicity against human SK-MEL-28 cells after 48 hrs by SRB assay; assay type: functional, cell-based; conditions: Homo sapiens, SK-MEL-28, 48 h; for CC50: read-out: LC50 (the source's name); how it was run: as §1
A549 = assay: Cytotoxicity against human A549 cells after 48 hrs by SRB assay; assay type: functional, cell-based; conditions: Homo sapiens, A549, 48 h; for GI50: read-out: GI50; how it was run: as §1
K562 = assay: Cytotoxicity against human K562 cells after 48 hrs by SRB assay; assay type: functional; conditions: K562, 48 h; for CC50: read-out: LC50 (the source's name); how it was run: as §1
PANC-1 = assay: Cytotoxicity against human PANC1 cells after 48 hrs by SRB assay; assay type: functional; conditions: PANC-1, 48 h; for CC50: read-out: LC50 (the source's name); how it was run: as §1
HT-29 = assay: Cytotoxicity against human HT29 cells after 48 hrs by SRB assay; assay type: functional, cell-based; conditions: Homo sapiens, HT-29, 48 h; for CC50: read-out: LC50 (the source's name); how it was run: as §1
LoVo = assay: Cytotoxicity against human LoVo cells after 48 hrs by SRB assay; assay type: functional; conditions: for CC50: read-out: LC50 (the source's name)
HeLa = assay: Cytotoxicity against human HeLa cells after 48 hrs by SRB assay; assay type: functional; conditions: for CC50: read-out: LC50 (the source's name); how it was run: as §1
[3] = Cytotoxicity against human HeLa-APL cells after 48 hrs by SRB assay; assay type: functional; how it was run: as §1

Structure (SMILES): C/C=C1\NC(=O)[C@H](Cc2ccccc2)NC(=O)[C@@H](C(C)C)NC(=O)[C@@H]([C@H](C)CC)NC(=O)[C@H](NC(=O)[C@H](NC(=O)[C@H](CCCC[N+](C)(C)C)NC(=O)[C@H]2CCCN2C(=O)[C@H](NC(=O)[C@@H](NC(=O)[C@@H](NC(=O)[C@H](NC(=O)CC[C@@H](C)CC)C(C)C)[C@@H](C)O)C(C)C)C(C)C)[C@H](C)CC)[C@H](C)OC(=O)[C@H](C(C)C)NC1=O
- GI50 (DU-145): 948 nM
- GI50 (DU-145; read-out: GI50): 1020 nM
- CC50 (DU-145): 880 nM
- GI50 (LNCaP): 1060 nM
- TGI (LNCaP): 1.06 µM
- CC50 (LNCaP): 1060 nM
- GI50 [1]: 470 nM
- GI50 ([1]; read-out: GI50): 612 nM
- CC50 [1]: 391 nM
- GI50 [2]: 532 nM
- GI50 ([2]; read-out: GI50): 639 nM
- CC50 [2]: 446 nM
- TGI (SK-BR-3): 363 nM
- GI50 (SK-BR-3): 372 nM
- CC50 (SK-BR-3): 369 nM
- GI50 (SK-MEL-28): 979 nM
- GI50 (SK-MEL-28; read-out: GI50): 1110 nM
- CC50 (SK-MEL-28): 863 nM
- LC50 (A549): 1120 nM
- TGI (A549): 1240 nM
- GI50 (A549): 1390 nM
- GI50 (K562): 1840 nM
- TGI (K562): 3.31 µM
- CC50 (K562): 2340 nM
- GI50 (PANC-1): 4.16 µM
- TGI (PANC-1): 4.73 µM
- CC50 (PANC-1): 2440 nM
- GI50 (HT-29): 786 nM
- TGI (HT-29): 754 nM
- CC50 (HT-29): 476 nM
- GI50 (LoVo): 361 nM
- TGI (LoVo): 353 nM
- CC50 (LoVo): 0.347 µM
- GI50 (HeLa): 943 nM
- TGI (HeLa): 809 nM
- CC50 (HeLa): 689 nM
- GI50 [3]: 1110 nM
- LC50 (concentration giving 50% net cell kill) [3]: 859 nM
- TGI [3]: 979 nM

Structure (SMILES): C/C=C1\NC(=O)[C@H](Cc2ccccc2)NC(=O)[C@@H](C(C)C)NC(=O)[C@@H]([C@H](C)CC)NC(=O)[C@H](NC(=O)[C@H](NC(=O)[C@H](CCCN)NC(=O)[C@H]2CCCN2C(=O)[C@H](NC(=O)[C@@H](NC(=O)[C@@H](NC(=O)[C@H](NC(=O)CCCNC(=N)N)C(C)C)[C@@H](C)O)C(C)C)C(C)C)[C@H](C)CC)[C@H](C)OC(=O)[C@H](C(C)C)NC1=O
- CC50 (DU-145): 1630 nM
- GI50 (LNCaP): 3930 nM
- TGI (LNCaP): 3.2 µM
- CC50 (LNCaP): 1520 nM
- CC50 [1]: 624 nM
- CC50 [2]: 695 nM
- CC50 (SK-BR-3): 2750 nM
- CC50 (SK-MEL-28): 1430 nM
- LC50 (A549): 1890 nM
- CC50 (K562): 2410 nM
- CC50 (PANC-1): 2510 nM
- CC50 (HT-29): 877 nM
- CC50 (LoVo): 4.74 µM
- CC50 (HeLa): 1030 nM
- LC50 (concentration giving 50% net cell kill) [3]: 1310 nM

Structure (SMILES): C/C=C1\NC(=O)[C@H](Cc2ccccc2)NC(=O)[C@@H](C(C)C)NC(=O)[C@@H]([C@H](C)CC)NC(=O)[C@H](NC(=O)[C@H](NC(=O)[C@H](CCCN)NC(=O)[C@H]2CCCN2C(=O)[C@H](NC(=O)[C@@H](NC(=O)[C@@H](NC(=O)[C@H](NC(=O)CCCC(C)C)C(C)C)[C@@H](C)O)C(C)C)C(C)C)[C@H](C)CC)CNC(=O)[C@H](C(C)C)NC1=O
- CC50 (DU-145): 1670 nM
- CC50 (LNCaP): 1550 nM
- CC50 [1]: 637 nM
- CC50 [2]: 710 nM
- TGI (SK-BR-3): 8040 nM
- GI50 (SK-BR-3): 8660 nM
- CC50 (SK-BR-3): 2810 nM
- CC50 (SK-MEL-28): 1460 nM
- LC50 (A549): 1930 nM
- CC50 (K562): 2460 nM
- CC50 (PANC-1): 2560 nM
- CC50 (HT-29): 895 nM
- GI50 (LoVo): 11500 nM
- TGI (LoVo): 9550 nM
- CC50 (LoVo): 4.84 µM
- CC50 (HeLa): 1050 nM
- LC50 (concentration giving 50% net cell kill) [3]: 1340 nM

Structure (SMILES): C/C=C1\NC(=O)[C@H](Cc2ccccc2)NC(=O)[C@@H](C(C)C)NC(=O)[C@@H]([C@H](C)CC)NC(=O)[C@H](NC(=O)[C@H](NC(=O)[C@H](CCCN)NC(=O)[C@H]2CCCN2C(=O)[C@H](NC(=O)[C@@H](NC(=O)[C@@H](NC(=O)[C@H](NC(=O)Cc2cc(F)cc(F)c2)C(C)C)[C@@H](C)O)C(C)C)C(C)C)[C@H](C)CC)[C@H](C)OC(=O)[C@H](C(C)C)NC1=O
- TGI (DU-145): 3.69 µM
- GI50 (DU-145; read-out: GI50): 1840 nM
- CC50 (DU-145): 1600 nM
- GI50 (LNCaP): 1650 nM
- TGI (LNCaP): 3.14 µM
- CC50 (LNCaP): 1490 nM
- GI50 [1]: 692 nM
- GI50 ([1]; read-out: GI50): 1370 nM
- CC50 [1]: 426 nM
- GI50 [2]: 679 nM
- GI50 ([2]; read-out: GI50): 889 nM
- CC50 [2]: 520 nM
- TGI (SK-BR-3): 1710 nM
- GI50 (SK-BR-3): 1270 nM
- CC50 (SK-BR-3): 1490 nM
- TGI (SK-MEL-28): 2930 nM
- GI50 (SK-MEL-28; read-out: GI50): 2340 nM
- CC50 (SK-MEL-28): 1400 nM
- LC50 (A549): 1120 nM
- TGI (A549): 1350 nM
- GI50 (A549): 1620 nM
- CC50 (K562): 2370 nM
- CC50 (PANC-1): 2460 nM
- CC50 (HT-29): 556 nM
- GI50 (LoVo): 794 nM
- TGI (LoVo): 1480 nM
- CC50 (LoVo): 2.2 µM
- GI50 (HeLa): 1410 nM
- TGI (HeLa): 1350 nM
- CC50 (HeLa): 1010 nM
- GI50 [3]: 2020 nM
- LC50 (concentration giving 50% net cell kill) [3]: 1290 nM
- TGI [3]: 2960 nM
